Assay outcomes: PubChem, several laboratories
The list is not random: actives were taken first. Their share in the collection is about 1.4%.
CAL PDZ FP-1 = CAL PDZ peptide-binding inhibitors, primary screen, biochemical, fluorescence polarization, Cer-tagged CAL PDZ, HTS; Golgi-associated PDZ and coiled-coil motif-containing protein (Homo sapiens), Q9HD26; inhibition, % at 20 µM; purified CAL PDZ, TMR-peptide fluorescence polarization, 1 h; 330,000 tested, 0.02% active;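 active = highest replicate inhibition of at least 40%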;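 note: plate controls were DMSO neutral control wells for no effect and unlabeled competitor peptide control wells for full effect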
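Assay system – tagged CAL PDZ protein CerCALP, purified · Timing – 1 h at RT · Compound – single point, 20 µM · Measured by – fluorescence polarization from S- and P-plane intensities, G-factor corrected · Evaluation – inhibition from polarization loss · Probe or stimulus – TMR reporter peptide T*-PRC34 · Buffer or medium – pH 7.4 phosphate-saline buffer, reducing agent, detergent, IgG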
CAL PDZ FP-2 = untagged CAL PDZ binding inhibitors, primary screen, biochemical, fluorescence polarization, HTS; 300,000 tested, 0.92% active; inhibition, % at 24.9 µM; purified CAL PDZ, TMR-peptide fluorescence polarization, 1 h; Golgi-associated PDZ and coiled-coil motif-containing protein (Homo sapiens), Q9HD26; AID 602252, 2012;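 active = mean inhibition of at least 30% with at least half of replicates also reaching 30%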;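 note: 0% = DMSO neutral control and 100% = excess unlabeled competitor peptide PRC23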
Arrestin-AP2 inh = inhibitors of beta-arrestin/AP2 binding, primary screen, biochemical, GPCR trafficking, flow cytometry | beta-arrestin 1 C-terminal peptide binding to AP2 beta2-adaptin appendage (human) | FITC-arrestin peptide / GST-AP2 beads; AP2 beta2 appendage carries R879A mutation | inhibition, % at 10 µM | 340,000 tested, 0.31% active | AID 504490, 2011;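 active = inhibition above a set limit, near 3 SD of compounds lacking own fluorescence, cut at about 54% in these data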;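 note: plate controls were DMSO wells for no effect and 5 µM unlabelled arrestin peptide for full effect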
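Material – AP2 appendage R879A on GSH beads · Buffer or medium – PBS with 0.05% Tween 20 and 0.1% BSA · Probe or stimulus – fluorescein-tagged arrestin peptide at 50 nM final · Incubation – compound with beads 12 min RT, then probe 1 h RT · Detection – high-throughput flow cytometry of beads, ex 488, em 535 nm · Evaluation – percent response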
DDE Tn6 FP inh = inhibitors of Tn6 peptide binding to fibrin DD(E), primary screen, biochemical, fluorescence polarization, human fibrin, Tn6 probe; Fibrin DD(E) TRITC-Tn6 fluorescence polarization displacement; inhibition, % at 8.3 µM; Fibrinogen beta chain (Homo sapiens), P02675; 370,000 tested, 0.21% active;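 active = inhibition above a per-campaign cutoff: mean of compounds within control limits plus 3 SD, cut at about 15% in these data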;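 note: 0% = median of all compound wells on the plate and 100% = blocking peptide control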
Target sequence (P02675 whole entry, looked up): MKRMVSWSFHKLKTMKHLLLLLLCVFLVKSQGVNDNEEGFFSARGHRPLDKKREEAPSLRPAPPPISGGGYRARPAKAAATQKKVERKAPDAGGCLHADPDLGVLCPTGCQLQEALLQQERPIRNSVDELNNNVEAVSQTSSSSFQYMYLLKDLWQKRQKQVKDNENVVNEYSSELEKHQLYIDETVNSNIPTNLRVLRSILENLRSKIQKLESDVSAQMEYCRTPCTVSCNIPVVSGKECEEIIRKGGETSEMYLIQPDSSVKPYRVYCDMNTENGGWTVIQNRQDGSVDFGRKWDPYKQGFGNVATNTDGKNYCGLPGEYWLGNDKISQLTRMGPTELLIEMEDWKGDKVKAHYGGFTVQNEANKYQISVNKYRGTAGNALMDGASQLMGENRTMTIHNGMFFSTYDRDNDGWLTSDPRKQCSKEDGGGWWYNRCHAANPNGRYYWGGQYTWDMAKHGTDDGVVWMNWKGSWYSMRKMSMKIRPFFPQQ
Tn7 DDE FP = inhibitors of Tn7 peptide binding to fibrin DD(E), primary screen, biochemical, fluorescence polarization, human fibrin, Tn7 probe; FP displacement of FITC-Tn7 peptide from fibrin DD(E); 0% = median of compound wells per plate; Fibrinogen beta chain (Homo sapiens), P02675; inhibition, % at 8.3 µM; 370,000 tested, 0.13% active;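 active = inhibition above the mean of compounds falling within the control limits plus 3 SD of them, cut at about 14% in these data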;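 note: 0% = plate median of compound wells and 100% = 10 µM Aha-Tn7 peptide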
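Assay system: Fibrin-DD(E) protein isolated from polymerized human fibrin clots; read-out basis: percent inhibition; medium: Tris/NaCl/CaCl2 buffer, pH 7.8; signal: FP measurement; incubation: 10 min plus 3 h, room temperature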
Starred values were filed as active, the others as inactive; . = no result given.

SMILES	CAL PDZ FP-1	CAL PDZ FP-2	Arrestin-AP2 inh	DDE Tn6 FP inh	Tn7 DDE FP
Cc1ccc(CNC(=O)c2ccc(S(=O)(=O)N3CCCCC3)cc2)cc1	-2	1	13	-4	-6
CCc1noc(C)c1C(=O)N1CCN(S(=O)(=O)c2cccs2)CC1	0	50*	-15	-4	-3
Cc1sc2nc(CSCC(=O)Nc3ccc(C(F)(F)F)cc3)[nH]c(=O)c2c1C	-1	2	-13	-10	-1
CC(C)(C)n1ncc2c(=O)n(Cc3ccc(Cl)c(Cl)c3)cnc21	4	82*	-199	0	-10
C/C(=N\OC(=O)c1cccc(C)c1)c1sc(-c2ccccc2)nc1C	-9	2	12	6	-2
CCCC(O)(CCN1CCOCC1)c1ccc(Cl)cc1 (stereo not given)	19	41*	-5	2	-2
O=C(Nc1ccccc1N1CCOCC1)c1cccnc1	10	85*	14	-11	1
O=[N+]([O-])c1ccc(C2=NN(CCO)C(=Nc3ccc(OC(F)(F)F)cc3)SC2)cc1	0	31*	-3	0	-4
O=S(=O)(NCC(c1ccc2c(c1)OCO2)N1CCOCC1)c1ccc(Br)cc1 (stereo not given)	-3	-1	6	9	2
Cn1c(=O)c(NCCO)c2c3c(cccc31)C(=O)c1ccccc1-2	-1	4	-2	37*	-8
Oc1ccc(/C=C/c2ccc3ccccc3n2)cc1	0	69*	1	-7	2
CCOC(=O)Cn1c(=O)oc2cc(S(=O)(=O)N(CCN(C)C)Cc3ccccc3)ccc21	0	-2	-4	5	1
O=C(CCc1ccccc1)N[C@H]1[C@H](OC(=O)c2cccnc2)CCC[C@@]12C(=O)N(Cc1ccccc1)c1ccccc12	.	.	.	-3	-8
Nc1c(C(=O)N2CCN(c3ccccc3)CC2)nnn1Cc1ccc(Cl)cc1	.	.	.	0	-1
COC(=O)c1ccc(Cn2c(C)c(C(=O)NCc3ccc(Cl)c(Cl)c3)sc2=O)o1	.	.	.	-2	1
Cn1c(N)c(S(=O)(=O)N2CCCC2)c(=O)n(C)c1=O	-1	47*	-24	2	-4
CCN(CC)c1ccc(NC2=C(Cl)C(=O)c3ccccc3C2=O)cc1	1	-3	55*	.	.
C=CCn1c(SCc2cccc(C(F)(F)F)c2)nnc1-c1ccc(OC)cc1	.	.	.	-7	1
Clc1ccc(-c2nsc(N3CCOCC3)n2)c(Cl)c1	-1	62*	4	-3	1
Cc1cc(Br)cc(Cl)c1OC(=O)c1ccncc1	-2	47*	32	-4	3
O=C(NCCSc1ccccn1)c1ccc(Cl)cc1Cl	11	33*	1	0	3
c1ccc(-c2ccc(CNc3nc(-c4ccccn4)nnc3-c3ccccc3)cc2)cc1	.	.	.	-13	-8
Cc1ccc2c(c1)N(CCCC(=O)NCc1ccc(F)cc1)C(=O)CO2	.	.	.	5	-1
CC(C)CCN1C(=O)c2ccc(C(=O)Nc3cc(C(=O)O)cc(C(=O)O)c3)cc2C1=O	0	33*	-13	3	0
FC(F)(F)c1ccccc1NC(=S)N1CCN(c2ccccn2)CC1	0	.	4	2	-4
CCOc1cc(-c2nc(C)c(C(C)=O)n2O)ccc1OCC(=O)Nc1ccccc1	-1	38*	15	8	-4
Cc1cccc(Nc2nc(N)c([N+](=O)[O-])c(NCCO)n2)c1	-1	47*	9	-1	4
